# Assay results published in ChEMBL document CHEMBL4390662, “Design, synthesis and biological evaluation of novel α-acyloxy carboxamides via Passerini reaction as caspase 3/7 activators” (Eur J Med Chem, 2019).
# Legend:
# NFS-60 [1] = test: Induction of apoptosis in mouse NFS60 cells assessed as total apoptotic cells at IC50 incubated for 72 hrs by annexin V/propidium iodide staining based flow cytometry (reference value: 0.495 +/- 0.01%); assay type: functional
# NFS-60 [2] = test: Induction of apoptosis in mouse NFS60 cells assessed as viable cells level at IC50 incubated for 72 hrs by annexin V/propidium iodide staining based flow cytometry (reference value: 99.52%); assay type: functional
# MCF7 [3] = test: Induction of apoptosis in human MCF7 cells assessed as late apoptotic cells level at IC50 incubated for 72 hrs by annexin V/propidium iodide staining based flow cytometry (reference value: 0.01%); assay type: functional
# HepG2 [4] = test: Induction of apoptosis in human HepG2 cells assessed as viable cells level at IC50 incubated for 72 hrs by annexin V/propidium iodide staining based flow cytometry (reference value: 98.97%); assay type: functional
# MCF7 [5] = test: Induction of apoptosis in human MCF7 cells assessed as early apoptotic cells level at IC50 incubated for 72 hrs by annexin V/propidium iodide staining based flow cytometry (reference value: 0.01%); assay type: functional
# HepG2 [6] = test: Induction of apoptosis in human HepG2 cells assessed as early apoptotic cells at IC50 incubated for 72 hrs by annexin V/propidium iodide staining based flow cytometry (reference value: 0.78 +/- 0.09%); assay type: functional
# NFS-60 [7] = test: Induction of apoptosis in mouse NFS60 cells assessed as late apoptotic cells level at IC50 incubated for 72 hrs by annexin V/propidium iodide staining based flow cytometry (reference value: 0.01%); assay type: functional
# HepG2 [8] = test: Induction of apoptosis in human HepG2 cells assessed as caspase 3/7 activity using DEVD aminoluciferin as substrate at IC50 after 24 hrs by fluorescence assay relative to control; assay type: functional
# Outline: (§1)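 Caspase 3/7 activation measured with Caspase-Glo 3/7 kit using a luminogenic caspase-cleavable substrate. […] Reported as percent activation, mean ± SEM.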
# MCF7 [9] = test: Induction of apoptosis in human MCF7 cells assessed as viable cells level at IC50 incubated for 72 hrs by annexin V/propidium iodide staining based flow cytometry (reference value: 99.5%); assay type: functional
# MCF7 [10] = test: Induction of apoptosis in human MCF7 cells assessed as caspase 3/7 activity using DEVD aminoluciferin as substrate at IC50 after 24 hrs […] relative to control; assay type: functional; outline: as §1
# NFS-60 [11] = test: Induction of apoptosis in mouse NFS60 cells assessed as late apoptotic cells at IC50 incubated for 72 hrs by annexin V/propidium iodide staining based flow cytometry (reference value: 0.015 +/- 0.01%)
# NFS-60 [12] = test: Induction of apoptosis in mouse NFS60 cells assessed as early apoptotic cells at IC50 incubated for 72 hrs by annexin V/propidium iodide staining based flow cytometry (reference value: 0.02 +/- 0.01%); assay type: functional
# NFS-60 [13] = test: Induction of apoptosis in mouse NFS60 cells assessed as caspase 3/7 activity using DEVD aminoluciferin as substrate at IC50 after 24 hrs […] relative to control; assay type: functional; outline: as §1
# NFS-60 [14] = test: Induction of apoptosis in mouse NFS60 cells assessed as early apoptotic cells level at IC50 incubated for 72 hrs by annexin V/propidium iodide staining based flow cytometry (reference value: 0.46%); assay type: functional
# HepG2 [15] = test: Induction of apoptosis in human HepG2 cells assessed as total apoptotic cells at IC50 incubated for 72 hrs by annexin V/propidium iodide staining based flow cytometry (reference value: 0.169 +/- 0.02%); assay type: functional
# HepG2 [16] = test: Induction of apoptosis in human HepG2 cells assessed as late apoptotic cells at IC50 incubated for 72 hrs by annexin V/propidium iodide staining based flow cytometry (reference value: 0.1 +/- 0.001%); assay type: functional
# HepG2 [17] = test: Induction of apoptosis in human HepG2 cells assessed as late apoptotic cells level at IC50 incubated for 72 hrs by annexin V/propidium iodide staining based flow cytometry (reference value: 0.1%); assay type: functional
# HepG2 [18] = test: Induction of apoptosis in human HepG2 cells assessed as early apoptotic cells level at IC50 incubated for 72 hrs by annexin V/propidium iodide staining based flow cytometry (reference value: 0.05%); assay type: functional
# HepG2 [19] = test: Induction of apoptosis in human HepG2 cells assessed as necrotic cells level at IC50 incubated for 72 hrs by annexin V/propidium iodide staining based flow cytometry (reference value: 0.87%); assay type: functional
# MCF7 [20] = test: Induction of apoptosis in human MCF7 cells assessed as late apoptotic cells at IC50 incubated for 72 hrs by annexin V/propidium iodide staining based flow cytometry (reference value: 0.01 +/- 0.001%); assay type: functional
# HepG2 [21] = test: Cytotoxicity against human HepG2 cells assessed as cell growth inhibition incubated for 72 hrs by MTT assay; assay type: functional, cell-based; details: HepG2, 72 h
# Outline: (§2)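 Cells grown in RPMI-1640 with 10% FBS and seeded at 5×10^3 per well. After 24 h, serial concentrations given for 72 h at 37°C, 5% CO2. Then 5 mg/mL MTT stock added for 3 h, formazan dissolved in DMSO, A570 read. IC50 calculated from the curves.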
# WI-38 = test: Cytotoxicity against human WI38 cells assessed as cell growth inhibition incubated for 72 hrs by MTT assay; assay type: cell-based
# Outline: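 Wi-38 fibroblasts grown in DMEM with 10% FBS and seeded at 5×10^3 per well. Attachment 24 h, then serial concentrations for 72 h at 37°C, 5% CO2. MTT stock (5 mg/mL) added for 3 h at 37°C, DMSO solubilization, absorbance at 570 nm. IC50 estimated.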
# NFS-60 [22] = test: Induction of apoptosis in mouse NFS60 cells assessed as necrotic cells level at IC50 incubated for 72 hrs by annexin V/propidium iodide staining based flow cytometry (reference value: 0.01%); assay type: functional
# MCF7 [23] = test: Induction of apoptosis in human MCF7 cells assessed as early apoptotic cells at IC50 incubated for 72 hrs by annexin V/propidium iodide staining based flow cytometry (reference value: 0.47 +/- 0.01%); assay type: functional
# NFS-60 [24] = test: Cytotoxicity against mouse NFS60 cells assessed as cell growth inhibition incubated for 72 hrs by MTT assay; assay type: functional, cell-based; details: NFS-60, 72 h; outline: as §2
# MCF7 [25] = test: Induction of apoptosis in human MCF7 cells assessed as necrotic cells level at IC50 incubated for 72 hrs by annexin V/propidium iodide staining based flow cytometry (reference value: 0.48%); assay type: functional
# MCF7 [26] = test: Induction of apoptosis in human MCF7 cells assessed as total apoptotic cells at IC50 incubated for 72 hrs by annexin V/propidium iodide staining based flow cytometry (reference value: 0.48 +/- 0.01%); assay type: functional
compound,measurement,setting,value
COc1cccc2c1C(=O)c1c(O)c3c(c(O)c1C2=O)C[C@@](O)(C(=O)CO)C[C@@H]3O[C@H]1C[C@H](N)[C@H](O)[C@H](C)O1 [DOXORUBICIN],Activity,NFS-60 [1],34.595%
same,Activity,NFS-60 [2],58.34%
same,Activity,MCF7 [3],18.78%
same,Activity,HepG2 [4],53.61%
same,Activity,MCF7 [5],5.92%
same,Activity,HepG2 [6],10.59%
same,Activity,NFS-60 [7],21.62%
same,Activity,HepG2 [8],48.09%
same,Activity,MCF7 [9],60.42%
same,Activity,MCF7 [10],42.94%
same,Activity,NFS-60 [11],23.215%
same,Activity,NFS-60 [12],11.379%
same,Activity,NFS-60 [13],45.39%
same,Activity,NFS-60 [14],7.27%
same,Activity,HepG2 [15],36.08%
same,Activity,HepG2 [16],25.49%
same,Activity,HepG2 [17],23.91%
same,Activity,HepG2 [18],10.54%
same,Activity,HepG2 [19],11.94%
same,Activity,MCF7 [20],20.445%
same,IC50,HepG2 [21],10 nM
same,IC50,"WI-38; Homo sapiens, WI-38, 72 h",26.6 nM
same,EC100,"WI-38; human, wi-38, 72 h",0.0121 µM
same,Activity,NFS-60 [22],12.76%
same,Activity,MCF7 [23],13.53%
same,IC50,NFS-60 [24],13 nM
same,Activity,MCF7 [25],14.88%
same,Activity,MCF7 [26],33.974%
